Assay results published in ChEMBL document CHEMBL4480434, “Anacolosins A-F and Corymbulosins X and Y, Clerodane Diterpenes from Anacolosa clarkii Exhibiting Cytotoxicity toward Pediatric Cancer Cell Lines” (2019).

Legend:
Assay type in all cases: functional
A673 [1] = assay: Antiproliferative activity against human A673 cells assessed as growth inhibition after 48 hrs by sulforhodamine B assay; settings: A673, 48 h
How it was run: (§1)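 A-673, SJCRH30 and Hep293TT cells in RPMI-1640 with 5% FBS and 0.5% gentamycin at 37 °C, 5% CO2, seeded at 4000–6000 cells/well and adhered overnight. DMSO solutions added to triplicate wells (0.5% v/v DMSO final) for 48 h. Medium removed, cells fixed with 10% TCA, SRB absorbance compared with vehicle and time-0 plates. TGI from nonlinear regression; n = 3, mean ± SEM.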

[2] = Antiproliferative activity against human SJCRH30 cells assessed as growth inhibition after 48 hrs by sulforhodamine B assay; how it was run: as §1
[3] = Antiproliferative activity against human D283 cells assessed as growth inhibition after 48 hrs by sulforhodamine B assay; settings: D283, 48 h
How it was run: (§2)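 D283 medulloblastoma cells grown in IMEM with 5% FBS and 0.3% gentamycin at 37 °C, 5% CO2, plated at 4000–6000 cells/well overnight. Compound in DMSO (0.5% v/v final), triplicate wells, 48 h. Because cells adhere poorly, 20% TCA added directly to the medium for fixation. SRB absorbance referenced to vehicle and time-0 plates; TGI by nonlinear regression, n = 3, mean ± SEM.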

Hep293TT [4] = assay: Antiproliferative activity against human Hep293TT cells assessed as growth inhibition after 48 hrs by sulforhodamine B assay; how it was run: as §1
A673 [5] = assay: Antiproliferative activity against human A673 cells assessed as growth inhibition after 48 hrs by sulforhodamine B assay relative to control; settings: A673, 48 h; how it was run: as §1
[6] = Antiproliferative activity against human SJCRH30 cells assessed as growth inhibition after 48 hrs by sulforhodamine B assay relative to control; how it was run: as §1
[7] = Antiproliferative activity against human D283 cells assessed as growth inhibition after 48 hrs by sulforhodamine B assay relative to control; settings: D283, 48 h; how it was run: as §2
Hep293TT [8] = assay: Antiproliferative activity against human Hep293TT cells assessed as growth inhibition after 48 hrs by sulforhodamine B assay relative to control; how it was run: as §1

| SMILES | TGI (A673 [1]) | TGI [2] | TGI [3] | TGI (Hep293TT [4]) | Emax (A673 [5]) | Emax [6] | Emax [7] | Emax (Hep293TT [8]) |
| --- | --- | --- | --- | --- | --- | --- | --- | --- |
| C=CC(=C)CCC1(C)C(C)CC(=O)C23C(=C[C@H](OC(=O)CC(C)C)CC12)[C@@H](OC(C)=O)O[C@H]3OC(C)=O (some centres undefined) | 1100 nM | 670 nM | 660 nM | 1000 nM | 100% | 100% | 100% | 100% |
| C=CC(=C)CCC1(C)C(C)CC(=O)C23C(=C[C@H](OC(=O)CCC)CC12)[C@@H](OC(C)=O)O[C@H]3OC(C)=O (some centres undefined) | 1000 nM | 500 nM | 600 nM | 900 nM | 100% | 100% | 100% | 100% |
| C=CC(=C)CCC1(C)C(C)CC(=O)C23C(=C[C@H](OC(=O)C(C)C)CC12)[C@@H](OC(C)=O)O[C@H]3OC(C)=O (some centres undefined) | 4100 nM | 2300 nM | 2300 nM | 3200 nM | 100% | 100% | 100% | 100% |
| C=CC(=C)CCC1(C)C(C)CC(=O)C23C(=C[C@H](OC(=O)[C@@H](C)CC)CC12)[C@@H](OC(C)=O)O[C@H]3OC(C)=O (some centres undefined) | 1200 nM | 730 nM | 660 nM | 800 nM | 100% | 100% | 100% | 100% |
| C=CC(=C)CCC1(C)C(C)CC(O)C23C(=C[C@H](OC(=O)CC)CC12)[C@@H](OC(C)=O)O[C@H]3OC(C)=O (some centres undefined) | 900 nM | 360 nM | 500 nM | 300 nM | 100% | 100% | 100% | 100% |
| C=CC(=C)CCC1(C)C(C)CC(=O)C23C(=C[C@H](OC(=O)CC)CC12)[C@@H](OC(C)=O)O[C@H]3OC(C)=O (some centres undefined) | 1100 nM | 520 nM | 700 nM | 1000 nM | 100% | 100% | 100% | 100% |
| C=CC(=C)CCC1(C)C(C)CC(O)C23C(=C[C@H](OC(=O)CC(C)C)CC12)[C@@H](OC(C)=O)O[C@H]3OC(C)=O (some centres undefined) | 700 nM | 340 nM | 360 nM | 220 nM | 100% | 100% | 100% | 100% |
| C=CC(=C)CCC1(C)C(C)CC(O)C23C(=C[C@H](OC(=O)/C(C)=C\C)CC12)[C@@H](OC(C)=O)O[C@H]3OC(C)=O (some centres undefined) | 1000 nM | 440 nM | 700 nM | 280 nM | 100% | 100% | 100% | 100% |
| C=CC(=C)CCC1(C)C(C)CC(O)C23C(=C[C@H](OC(=O)[C@@H](C)CC)CC12)[C@@H](OC(C)=O)O[C@H]3OC(C)=O (some centres undefined) | 1700 nM | 800 nM | 1100 nM | 600 nM | 100% | 100% | 100% | 100% |
| C=CC(=C)CCC1(C)C(C)CC(=O)C23C(=C[C@H](OC(=O)/C(C)=C\C)CC12)[C@@H](OC(C)=O)O[C@H]3OC(C)=O (some centres undefined) | 3100 nM | 1900 nM | 2000 nM | 1800 nM | 100% | 100% | 100% | 100% |
| CCC1=C[C@@H]2CN(C1)Cc1c([nH]c3ccccc13)[C@@](C(=O)OC)(c1cc3c(cc1OC)N(C)[C@H]1[C@@](O)(C(=O)OC)[C@H](OC(C)=O)[C@]4(CC)C=CCN5CC[C@]31[C@@H]54)C2 [VINORELBINE] | 6 nM | 6 nM | 80 nM | 80 nM |  |  |  |  |
